UPR CHOP act: activators of apoptotic arm of unfolded protein response (CHOP); CHO-CHOP luciferase reporter, UPR activation, luminescence; percent of tunicamycin response over DMSO baseline; activation, % at 10 µM; actives 0.34% (n = 330,000); AID 449763;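 active means at 10 µM dose, activation of 40% or more, normalized to positive control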;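 further: 100% = tunicamycin at 10 µg/mL and 0% = DMSO alone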
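Test system: CHO-CHOP cells, stable luciferase reporter of PERK-eIF2a-CHOP signalling | Quantity: 500 CHO-CHOP cells per well | Buffer or medium: F12 plus 10% serum | Compound dosing: 10 µM single point, 0.5% DMSO | Schedule: 6 h compound treatment, 37 °C | Signal: Luciferase luminescence | Control set: Tunicamycin high control, DMSO low control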
Mdm2 MdmX PPI: disrupts the human Mdm2-MdmX interaction; actives 3% (n = 330,000); O15151+Q00987; SaOS-2 split-luciferase Mdm2/MdmX complementation, luminescence; inhibition, % at 8 µM;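 active means inhibition of at least 50% at 8 µM in the primary screen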
Target sequence (O15151 whole entry, looked up): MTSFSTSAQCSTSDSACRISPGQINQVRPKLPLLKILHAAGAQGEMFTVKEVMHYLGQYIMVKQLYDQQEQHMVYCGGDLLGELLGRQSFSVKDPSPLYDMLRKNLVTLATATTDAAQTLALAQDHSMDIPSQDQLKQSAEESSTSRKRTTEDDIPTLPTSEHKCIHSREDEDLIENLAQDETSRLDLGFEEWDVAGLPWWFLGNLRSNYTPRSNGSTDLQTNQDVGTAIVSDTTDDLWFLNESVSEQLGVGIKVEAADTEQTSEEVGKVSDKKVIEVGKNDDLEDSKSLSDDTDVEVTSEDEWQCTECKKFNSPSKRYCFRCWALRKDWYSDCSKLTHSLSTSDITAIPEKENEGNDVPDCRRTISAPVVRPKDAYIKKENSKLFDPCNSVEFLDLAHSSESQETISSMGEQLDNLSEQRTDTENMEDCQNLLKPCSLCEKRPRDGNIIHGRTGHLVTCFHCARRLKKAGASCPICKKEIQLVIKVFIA
Target sequence (Q00987 whole entry, looked up): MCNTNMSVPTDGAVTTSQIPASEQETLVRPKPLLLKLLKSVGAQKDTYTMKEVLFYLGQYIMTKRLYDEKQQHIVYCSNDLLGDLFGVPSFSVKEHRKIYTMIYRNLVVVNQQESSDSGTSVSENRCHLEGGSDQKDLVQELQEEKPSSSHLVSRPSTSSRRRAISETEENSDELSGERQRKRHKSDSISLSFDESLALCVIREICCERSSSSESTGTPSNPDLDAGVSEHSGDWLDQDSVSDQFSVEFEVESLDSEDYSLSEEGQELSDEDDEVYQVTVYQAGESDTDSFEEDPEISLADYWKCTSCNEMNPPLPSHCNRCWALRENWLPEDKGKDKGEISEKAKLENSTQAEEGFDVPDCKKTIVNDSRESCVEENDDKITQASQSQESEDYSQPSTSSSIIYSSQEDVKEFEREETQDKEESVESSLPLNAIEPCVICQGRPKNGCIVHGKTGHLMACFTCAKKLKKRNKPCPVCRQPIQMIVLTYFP
T cruzi repl: T. cruzi replication inhibition | inhibition, % (concentration not given with the values) | actives 1.4% (n = 300,000) | T. cruzi beta-gal in NIH3T3, luminescence, 90 h;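 active means mean inhibition across valid replicates above about 55%, limit read from the data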;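 further: signal also drops with host cell toxicity which is not excluded here; 0% = plate median of DMSO wells and 100% = zero luminescence signal; higher percent means less beta-gal luminescence so fewer parasites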
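Assay system: NIH/3T3 host cells with β-galactosidase reporter T. cruzi; input: 5,000 host fibroblasts per well; compound: single 50 nL compound addition per well in DMSO; timing: ≥90 h infection period, 3 h prior cell attachment; measured by: GalScreen β-gal luminescence, detergent lysis, 60 min; evaluation: percent inhibition of parasite-derived β-gal signal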
Beta apoptosis: beta cell apoptosis inhibition; AID 435005; protection from apoptosis, % (test concentration not listed); actives 0.8% (n = 300,000); INS-1E cytokine-induced death, ATP luminescence, 48 h; percent of positive-control rescue, neutral wells zero;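 active means Every replicate reaches about 75%, or at least half do and their mean reaches it too, limit read from the data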;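 further: 0% = cytokine-treated negative control wells and 100% = positive control rescue; higher means more ATP so stronger rescue from cytokine killing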
CSC inhib: cancer stem cell inhibition. actives 1.1% (n = 300,000). inhibition, % at 7.5 µM. cancer stem cell-like cells viability, luminescence; in the data active means inhibition above about 75%; tested in HMLE shEcad cells
UPR XBP1 act: activators of adaptive arm of unfolded protein response (XBP1). CHO-XBP1 luciferase reporter, IRE1-XBP1 UPR activation, luminescence; percent of tunicamycin response, DMSO as zero. activation, % at 20 µM. actives 0.33% (n = 330,000). AID 463104;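 active means versus positive control, 20 µM dose yields 30% or more activation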;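 further: 100% = tunicamycin at 10 µg/mL and 0% = DMSO only wells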
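Material: CHO cell line with stable XBP1 luciferase reporter; schedule: 16-18 h cell attachment at 37 °C, then 6 h compound exposure; signal: glow luminescence from Steady-Glo reagent; medium: serum-containing F12 medium, 10% FBS; benchmarks: tunicamycin 10 µg/mL and vehicle-only wells; read-out: percent activation relative to tunicamycin reference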
Numbers without * were called inactive. Only some compounds are listed: those with a hit (about 5% of all), similar ones and a draw of the others.

For C=CCSc1nc2c(c(-c3ccsc3)c1C#N)CN(C)CC2 the results were UPR CHOP act 1, Mdm2 MdmX PPI 6, T cruzi repl 38, Beta apoptosis 1, CSC inhib 0 and UPR XBP1 act 1.
CCC1(OC(=O)CN)C(=O)OCc2c1cc1n(c2=O)Cc2cc3ccccc3nc2-1 (centres undefined) was read as T cruzi repl 61*, Beta apoptosis 92* and CSC inhib 55.
For c1ccc(-c2ccc(-c3n(-c4ccccn4)c4ccccc4[n+]3-c3ccccn3)cc2)cc1 the results were T cruzi repl 60*.
For O=[N+]([O-])c1ccccc1CCl the results were UPR CHOP act 1, Mdm2 MdmX PPI 6, Beta apoptosis 0, CSC inhib 7 and UPR XBP1 act -4.
For CCOC(=O)c1cncn1[C@@H](C)c1ccccc1 the results were UPR CHOP act 2, Mdm2 MdmX PPI -1, Beta apoptosis -2, CSC inhib -10 and UPR XBP1 act -5.
Screening c1ccc2c(CN3CCCCCCC3)c[nH]c2c1 returned UPR CHOP act 14, Mdm2 MdmX PPI -3, T cruzi repl 70*, Beta apoptosis 104*, CSC inhib 7 and UPR XBP1 act 5.
`CN1CCN(C(=O)COc2ccc(N(C)S(=O)(=O)c3ccc(F)cc3)cc2)CC1` gave UPR CHOP act 1, Mdm2 MdmX PPI -20, T cruzi repl 79*, Beta apoptosis 0, CSC inhib 2 and UPR XBP1 act -3.
Screening O=c1c2ccccc2nc(-c2ccc(-c3ccccc3)cc2)n1-c1ccncc1 returned UPR CHOP act 5, Mdm2 MdmX PPI 18, T cruzi repl 84*, Beta apoptosis 3, CSC inhib -3 and UPR XBP1 act 3.
For CC(C)(C)C(O)C(Oc1ccc(Cl)cc1)n1cncn1 (centres undefined) the results were UPR CHOP act -1, Mdm2 MdmX PPI 12, T cruzi repl 60*, CSC inhib 7 and UPR XBP1 act -7.
`CCC(CC)NCc1c[nH]c2ccccc12` gave UPR CHOP act 2, Mdm2 MdmX PPI 14, T cruzi repl 32, Beta apoptosis 55, CSC inhib -13 and UPR XBP1 act 1.
Screening CC[C@@]1(O)C(=O)OCc2c1cc1n(c2=O)Cc2cc3ccccc3nc2-1 returned T cruzi repl 56*, Beta apoptosis 103* and CSC inhib 60.
`CN/C=C(/Cl)P(=O)(OC(C)C)OC(C)C` gave UPR CHOP act 0, Mdm2 MdmX PPI -16, T cruzi repl -15, CSC inhib -5 and UPR XBP1 act -1.
For Cc1ccc(C)c(OCc2cc(C(=O)N3C[C@H]4C[C@@H](C3)c3cccc(=O)n3C4)no2)c1 the results were UPR CHOP act 0, Mdm2 MdmX PPI 10, T cruzi repl -6, Beta apoptosis -5, CSC inhib -1 and UPR XBP1 act -5.
`Cc1cc(NC(=O)CCl)on1` gave UPR CHOP act 2, Mdm2 MdmX PPI -4, T cruzi repl 10, Beta apoptosis 0, CSC inhib -15 and UPR XBP1 act -3.
Cc1nc2cc([N+](=O)[O-])ccc2c(=O)n1-c1ccccc1[N+](=O)[O-] was read as UPR CHOP act 1, Mdm2 MdmX PPI 7, T cruzi repl 59*, Beta apoptosis 4 and UPR XBP1 act 0.

Screening results deposited in PubChem by several laboratories.
